# Source: article PMC9271465 (ESMO Open, 2022)
# Legend:
# [1] = system: EGFR T790M-mutated NSCLC; assay: phase I dose-escalation: efficacy; assay type: in vivo, patients; conditions: FAS
# Summary of the method: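 Adults with T790M+ NSCLC (ARMS-confirmed) progressing on prior EGFR-TKIs; 3+3 escalation. Oral tablet, empty stomach: single dose day 1, then after 7 days continuous dosing in 21-day cycles (25–300 mg/day) until progression. CT/MRI brain, CT neck/chest/abdomen, bone scan every eight cycles; assessed at baseline, cycles 2, 4, 6, then every 2 cycles. RECIST v1.1 best overall response; disease control confirmed by imaging every 6 weeks.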
# [2] = preclinical tolerability in animals; assay type: in vivo; conditions: preclinical studies; unpublished data
# [3] = biological target: wild-type EGFR (Homo sapiens, UniProt P00533); assay: kinase inhibition, wild-type EGFR; assay type: biochemical; conditions: read-out: IC50 against wild-type EGFR; kinase level; unpublished data
# [4] = phase I dose-escalation: plasma pharmacokinetics; assay type: in vivo, patients; conditions: for Cmax,ss / t1/2 / AUC0-24 h / Cmax: mean (%CV); for Tmax,ss / Tmax: median (range)
# Summary of the method: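 Oral tablet, fasted, qd or b.i.d. (25–300 mg). Plasma sampled in cycle 0 after a single dose at pre-dose and 0.5–144 h. Under continuous dosing, sampled pre-dose on cycle 1 days 8 and 15, and on day 21 pre-dose to 24 h (b.i.d. to 12 h). Plasma stored at −80 °C. Noncompartmental analysis; arithmetic mean (%CV), Tmax median (range).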
# [5] = multiple doses 21 days, 25 mg qd, n = 1
# [6] = multiple doses 21 days, 50 mg qd, n = 3
# [7] = multiple doses 21 days, 100 mg b.i.d., n = 3
# [8] = multiple doses 21 days, 100 mg qd, n = 3
# [9] = multiple doses 21 days, 200 mg qd, n = 3
# [10] = multiple doses 21 days, 300 mg qd, n = 1
# [11] = steady state after 21 days of multiple doses
# wild-type EGFR, sequence (P00533 25-1210): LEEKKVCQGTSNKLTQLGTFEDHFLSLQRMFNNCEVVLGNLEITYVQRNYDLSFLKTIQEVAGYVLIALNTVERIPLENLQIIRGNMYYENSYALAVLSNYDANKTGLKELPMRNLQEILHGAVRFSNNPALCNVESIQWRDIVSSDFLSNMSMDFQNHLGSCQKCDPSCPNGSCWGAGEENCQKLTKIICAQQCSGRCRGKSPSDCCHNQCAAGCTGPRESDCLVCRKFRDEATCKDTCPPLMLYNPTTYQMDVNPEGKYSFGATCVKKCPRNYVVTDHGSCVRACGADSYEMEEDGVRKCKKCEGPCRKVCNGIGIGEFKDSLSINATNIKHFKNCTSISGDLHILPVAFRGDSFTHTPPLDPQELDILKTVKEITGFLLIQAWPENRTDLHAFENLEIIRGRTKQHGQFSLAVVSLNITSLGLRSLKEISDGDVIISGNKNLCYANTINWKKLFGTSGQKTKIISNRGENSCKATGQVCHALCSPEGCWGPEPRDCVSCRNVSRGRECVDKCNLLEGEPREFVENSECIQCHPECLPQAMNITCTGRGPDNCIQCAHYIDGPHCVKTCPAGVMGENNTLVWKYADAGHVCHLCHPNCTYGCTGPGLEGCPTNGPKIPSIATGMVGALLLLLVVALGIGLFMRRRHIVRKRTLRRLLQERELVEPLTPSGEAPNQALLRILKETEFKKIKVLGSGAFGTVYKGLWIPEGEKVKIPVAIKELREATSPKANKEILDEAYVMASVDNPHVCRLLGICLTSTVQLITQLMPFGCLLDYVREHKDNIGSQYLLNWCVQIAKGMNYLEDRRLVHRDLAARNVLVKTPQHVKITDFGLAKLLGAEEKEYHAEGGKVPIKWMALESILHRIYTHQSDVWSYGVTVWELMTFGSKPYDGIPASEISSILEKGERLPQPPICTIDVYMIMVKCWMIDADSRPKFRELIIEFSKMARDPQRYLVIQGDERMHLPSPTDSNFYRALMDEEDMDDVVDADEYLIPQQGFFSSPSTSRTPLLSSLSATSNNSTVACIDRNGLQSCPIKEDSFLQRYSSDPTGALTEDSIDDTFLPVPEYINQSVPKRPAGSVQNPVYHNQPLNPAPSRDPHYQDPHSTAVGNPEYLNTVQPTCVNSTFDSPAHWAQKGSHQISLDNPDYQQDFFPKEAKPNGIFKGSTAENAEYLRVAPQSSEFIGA
smiles,measurement,setting,value
C=CC(=O)Nc1cc(Nc2ncc(Cl)c(Nc3ccccc3C(=O)C(=O)N(C)C)n2)c(OC)cc1N1CCN(C)CC1 [BPI-15086],"CR, patients",[1]; all 17 patients,No patients showed CR
same,DCR,[1]; all 17 patients,47.1%
same,ORR,[1]; all 17 patients,17.6%
same,"PD, patients",[1]; all 17 patients,41.2%
same,"confirmed PR, patients",[1]; all 17 patients,17.6%
same,"could not be assessed for response, patients",[1]; all 17 patients,11.8%
same,response,[1]; one patient of the 25-mg/day dose group,no response was observed
same,"PD, patients",[1]; three patients in the 300-mg/day group,None
same,tolerability in animals,[2],well tolerated
same,IC50,[3],503 nM
same,dose dependence of Cmax and AUC0-t,"[4]; 25 to 300 mg, single dose and multiple doses",increased in a dose-dependent manner
same,"Cmax,ss",[4]; [5],24.6 (NA) ng/ml
same,"Tmax,ss",[4]; [5],2.88 (2.88-2.88) h
same,"Cmax,ss",[4]; [6],48.5 (64.3) ng/ml
same,"Tmax,ss",[4]; [6],2.08 (2.02-4.00) h
same,t1/2,"[4]; multiple doses 21 days, 50 mg qd",8.94 (NA) h
same,"Cmax,ss",[4]; [7],240 (37.9) ng/ml
same,"Tmax,ss",[4]; [7],2.98 (2.03-3.00) h
same,t1/2,"[4]; multiple doses 21 days, 100 mg b.i.d.",4.78 (NA) h
same,"Cmax,ss",[4]; [8],84.6 (65.6) ng/ml
same,"Tmax,ss",[4]; [8],3.00 (2.00-3.95) h
same,"Cmax,ss",[4]; [9],209 (71.1) ng/ml
same,"Tmax,ss",[4]; [9],2.02 (1.98-3.00) h
same,t1/2,"[4]; multiple doses 21 days, 200 mg qd",9.09 (1.51) h
same,"Cmax,ss",[4]; [10],924 (NA) ng/ml
same,"Tmax,ss",[4]; [10],2.02 (2.02-2.02) h
same,t1/2,"[4]; multiple doses 21 days, 300 mg qd",9.84 (NA) h
same,AUC0-24 h,"[4]; single dose, 25 mg qd, n = 1",285 (NA) h × ng/ml
same,Cmax,"[4]; single dose, 25 mg qd, n = 1",31.6 (NA) ng/ml
same,t1/2,"[4]; single dose, 25 mg qd, n = 1",12.2 (NA) h
same,Tmax,"[4]; single dose, 25 mg qd, n = 1",1.97 (1.97-1.97) h
same,AUC0-24 h,"[4]; single dose, 50 mg qd, n = 3",324 (47.7) h × ng/ml
same,Cmax,"[4]; single dose, 50 mg qd, n = 3",31.3 (40.1) ng/ml
same,t1/2,"[4]; single dose, 50 mg qd, n = 3",13.4 (35.2) h
same,Tmax,"[4]; single dose, 50 mg qd, n = 3",2.93 (2.02-4.05) h
same,AUC0-24 h,"[4]; single dose, 100 mg qd, n = 3",580 (37.3) h × ng/ml
same,Cmax,"[4]; single dose, 100 mg qd, n = 3",46.1 (34.7) ng/ml
same,t1/2,"[4]; single dose, 100 mg qd, n = 3",11.3 (23.3) h
same,Tmax,"[4]; single dose, 100 mg qd, n = 3",3.00 (2.03-4.00) h
same,AUC0-24 h,"[4]; single dose, 200 mg qd, n = 7",2630 (91.2) h × ng/ml
same,Cmax,"[4]; single dose, 200 mg qd, n = 7",273 (97.8) ng/ml
same,t1/2,"[4]; single dose, 200 mg qd, n = 7",9.91 (15.5) h
same,Tmax,"[4]; single dose, 200 mg qd, n = 7",4.02 (2.02-5.13) h
same,AUC0-24 h,"[4]; single dose, 300 mg qd, n = 3",3860 (41.3) h × ng/ml
same,Cmax,"[4]; single dose, 300 mg qd, n = 3",354 (29.5) ng/ml
same,t1/2,"[4]; single dose, 300 mg qd, n = 3",14.1 (58.6) h
same,Tmax,"[4]; single dose, 300 mg qd, n = 3",4.00 (3.98-5.00) h
same,"mean apparent terminal elimination half-life (t1/2), range across doses","[4]; single dose, 25-300 mg",9.91 to 14.1 h
same,"Median Tmax, range across doses","[4]; single dose, lowest to highest doses 25-300 mg",1.97 to 4.02 h
same,"mean Vz/F, range across doses",[4]; steady state,556 to 3830 L
same,"mean apparent oral clearance (CLss/F), range across doses",[4]; steady state,49.3 to 166 L/h
same,"mean t1/2, range across doses",[4]; steady state,4.78 to 9.84 h
same,"Cmax,ss, range across doses",[4]; [11],24.6 to 924 ng/mL
same,"Tmax,ss, range across doses",[4]; [11],2.02 to 3.00 h
